Hits are enriched below; roughly 3.5% of the tested compounds scored in any of these assays.
MrgX1 ag – agonists of human MrgX1 receptor, primary screen, HEK293 cells, Fluo-4 calcium flux | Mas-related G-protein coupled receptor member X1 (Homo sapiens), Q96LB2 | Fluo-4 calcium fluorescence, agonist mode; active compounds read high | B-score at 10 µM | 310,000 tested, 0.44% active | AID 588627, 2011;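 active = calcium response B-score plate-corrected fluorescence ratio at least 3 library SD, with starting fluorescence B-score inside 5 SD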
Target sequence (Q96LB2 whole entry, looked up): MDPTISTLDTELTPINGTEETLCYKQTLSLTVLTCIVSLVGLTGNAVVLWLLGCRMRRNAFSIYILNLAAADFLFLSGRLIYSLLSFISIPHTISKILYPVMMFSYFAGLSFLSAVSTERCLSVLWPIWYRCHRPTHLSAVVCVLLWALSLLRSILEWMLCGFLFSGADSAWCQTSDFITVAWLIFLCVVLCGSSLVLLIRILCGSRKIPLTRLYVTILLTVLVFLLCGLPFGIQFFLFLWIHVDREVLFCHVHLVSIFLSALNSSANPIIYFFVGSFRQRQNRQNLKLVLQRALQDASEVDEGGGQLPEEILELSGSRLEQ
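Material – MrgX1-expressing HEK293 cells · Input – 15,000 cells seeded per well · Dosing – compound as first of three additions · Times – overnight seeding, then 1 h dark dye loading · Measured by – kinetic Fluo-4 NW fluorescence of intracellular calcium · Read-out – B-scored fluorescence response ratio · Benchmarks – positive and negative control wells on each plate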
MrgX1 allo act – positive allosteric modulators of MrgX1, primary screen, HEK293 cells, Fluo-4 calcium flux | B-score at 10 µM | FDSS; active compounds read high | Mas-related G-protein coupled receptor member X1 (Homo sapiens), Q96LB2 | 310,000 tested, 0.63% active;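 active = plate-corrected calcium response at least 3 library SD above typical, normal starting fluorescence, not activating the receptor alone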;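 also: compound read alongside a low EC10 to EC30 dose of BAM8-22 agonist; peak minus trough fluorescence over baseline measured at the second addition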
RGS4 block – RGS4 inhibitors, primary screen, cell-based, HEK293 M3R inducible RGS4, calcium flux; B-score at 10 µM; Fluo-4 calcium flux; active compounds read high; triggered by carbachol at its EC20; AID 463165, 2010; 310,000 tested, 0.45% active; Regulator of G-protein signaling 4 (Homo sapiens), P49798;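 active = B-score, a plate-corrected calcium signal, over three deviations above library mean, with baseline fluorescence within five deviations of library mean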;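 also: RGS4 expression induced by doxycycline in cells with stable M3 receptor; B-score is computed from the integrated fluorescence ratio over baseline after carbachol; higher B-score means a larger calcium signal and so more RGS4 inhibition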
Target sequence (P49798 whole entry, looked up): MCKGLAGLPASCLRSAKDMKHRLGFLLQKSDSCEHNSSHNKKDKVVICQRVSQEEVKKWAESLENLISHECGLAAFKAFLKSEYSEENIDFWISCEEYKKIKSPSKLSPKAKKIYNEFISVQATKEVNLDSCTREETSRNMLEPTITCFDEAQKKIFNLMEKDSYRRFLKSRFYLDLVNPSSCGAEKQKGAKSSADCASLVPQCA
MrgX1 antagonist – antagonists of human MrgX1 receptor, primary screen, HEK293 cells, Fluo-4 calcium flux. Mas-related G-protein coupled receptor member X1 (Homo sapiens), Q96LB2. BAM8-22 antagonism; active compounds read low. B-score at 10 µM. 310,000 tested, 1.3% active;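 active = calcium-response B-score plate-corrected more than 3 library SD below zero, starting fluorescence within 5 deviations, no agonist response on first addition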;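 also: peak minus trough fluorescence over baseline after final BAM8-22 challenge near maximal dose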
RGS4 act – RGS4 potentiators or activators, primary screen, cell-based, HEK293 M3R inducible RGS4, calcium flux. carbachol calcium flux Fluo4; active compounds read low. 310,000 tested, 0.92% active. B-score at 10 µM;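 active = B-score of the integrated calcium signal more than 4 SD below the library mean, with starting fluorescence not abnormally high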;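 also: negative B-score means reduced calcium response which marks RGS4 activation or potentiation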
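Assay system: HEK293 FlpIn-TREx cells, stable M3R, doxycycline-inducible RGS4 / Probe or stimulus: carbachol, ECmax concentration / Times: overnight RGS4 induction, 30 min dye load 37 °C, 20 min compound RT / Signal: kinetic calcium fluorescence imaging with Fluo4-AM dye, 2 µM / Measure: Agonist-evoked peak-minus-minimum fluorescence over baseline, integrated ratio, B score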
* marks the source's active call; other numbers are inactive results; i = inactive; . = no result given.

SMILES	MrgX1 ag	MrgX1 allo act	RGS4 block	MrgX1 antagonist	RGS4 act
Cn1ncc(Cl)c1C(=O)N/N=C/c1ccccn1	i	i	i	-9.3*	i
Cc1nn(CC(=O)N2CCOCC2)c(=O)c2nn(-c3ccccc3)c(C)c12	i	i	i	i	i
COc1ccc2sc(N(CCCN(C)C)C(=O)c3ccc(S(=O)(=O)N4CCCc5ccccc54)cc3)nc2c1	i	i	i	i	-9.5*
COc1cc(C)ccc1OCCOCCN(C)Cc1ccccc1	i	i	i	-6.5*	i
CC(=O)N1CCN(S(=O)(=O)c2cccc(C(=O)Nc3ccccc3N3CCCC3)c2)CC1	i	i	i	i	i
O=C(COC(=O)c1ccc2[nH]c3c(c2c1)CCCC3)Nc1ccccc1Cl	i	i	i	i	i
O=[N+]([O-])c1cccc(S(=O)(=O)Nc2ccc(-c3ccc(N4CCOCC4)nn3)cc2)c1	i	7.8*	i	i	i
O=C1/C(=C\c2ccc(O)cc2)SC(=S)N1/N=C/c1ccc(O)cc1	39*	i	i	i	i
CS(=O)(=O)N(CC(=O)N1CCN(Cc2ccccc2)CC1)c1ccccc1Br	i	i	i	i	i
N#C/C(=C(/O)c1ccc(F)cc1)c1nc2ccccc2s1	29*	i	i	i	i
CC(C)(O)C#Cc1ccc(CN2CCN(C3CCCCC3)C(CCO)C2)cc1 (stereo not given)	i	i	i	i	i
N#CC1=C(N)SC(N)=C(C#N)C1c1cccc(O)c1	39*	i	i	i	i
Cc1c(N=C2N=C(NC(=O)c3cccs3)c3ccccc32)c(=O)n(-c2ccccc2)n1C	33*	i	i	i	i
COc1cc(/C=C2/C(=O)ON=C2C)cc(Cl)c1O	40*	i	i	i	i
Cc1ccc(SCC(=O)OCC(=O)N(C)CC(=O)Nc2ccc(F)cc2)cc1C	48*	i	i	i	i
Cc1ccccc1C(=O)OC1CCCN(C)C1 (stereo not given)	i	i	i	i	i
Cc1ccc(/C=C/C(=O)Nc2cccnc2)o1	i	i	i	-7.1*	i
CCOC(=O)[C@@H]1[C@H]2COc3cc(OC)ccc3[C@@H]2N2C(=O)N(c3ccc(OC)cc3)C(=O)[C@]12C	i	i	i	i	i
CC(=O)NC1C(=O)N(CCN2CCOCC2)c2ccc(C)cc21 (stereo not given)	i	i	i	-6.1*	i
CCN(CC)c1nc(SCCOC(=O)Nc2ccccc2)nc(N(CC)CC)n1	i	i	i	i	-8.8*
CC(=O)c1ccccc1NC(=O)CSc1nnc(Cc2csc(C)n2)o1	i	i	i	i	i
CC(C)(C)C(=O)N1CCN(c2c(Cl)cccc2[N+](=O)[O-])CC1	i	i	i	i	i
COc1cc(NC(=O)NCC2CCN(Cc3ccccc3C)CC2)cc(OC)c1OC	i	i	i	i	-7*
COc1ccc(-c2csc(/C(C#N)=C\c3ccc(OC)c([N+](=O)[O-])c3)n2)cc1	i	i	i	i	i
CC(=O)Oc1ccc2c(C)c(CC(=O)N3CCN(C(=O)C4COc5ccccc5O4)CC3)c(=O)oc2c1C (stereo not given)	i	i	i	i	i
SMILES	MrgX1 ag	MrgX1 allo act	RGS4 block	MrgX1 antagonist	RGS4 act
Cc1ccc2nc(-c3ccccc3)cc(C(=O)N(C)CC(=O)Nc3ccccc3Br)c2c1	i	i	i	i	-9.2*
COc1ccc(CCN(C)C(=O)c2oc3ccccc3c2C)cc1OC	i	i	i	i	i
COCCNC(=O)Cn1ccc2cc(S(=O)(=O)N3CCCCC3)ccc21	i	i	i	i	i
Cc1cccc(C(=O)N[C@H](C(=O)Nc2nc(C)cs2)C(C)C)c1	i	i	i	i	i
CCOC(=O)CN1C(=O)CC(c2ccccc2)C1=O (stereo not given)	i	i	i	i	i
Cc1ccc(S(=O)(=O)CCc2nc3ccccc3[nH]2)cc1	i	i	i	i	i
CC1CC(=O)c2c(cc3c(-c4c(O)cc(O)c5c(O)c6c(cc45)OC(C)CC6=O)c(O)cc(O)c3c2O)O1 (stereo not given)	i	i	i	-6.8*	i
Cc1[nH]c2ccccc2c1C(=O)C(C)OC(=O)c1ccc(Cl)nc1 (stereo not given)	i	i	i	i	i
Clc1ccccc1C1=CC(c2ccco2)n2ncnc2N1 (stereo not given)	29*	i	i	i	i
COCCN(C(=O)CSc1nnc(-c2ccccc2F)o1)c1c(N)n(CC(C)C)c(=O)[nH]c1=O	i	i	i	i	i
COc1ccc(C(=O)NCC2(c3ccccc3)CCCC2)c(OC)c1	i	10*	i	-10*	i
CCO[C@H]1OC(C(=O)N2CCCCCCC2)=C[C@@H](c2coc3ccccc3c2=O)[C@@H]1CCCO	i	i	i	i	i
c1cc2c(cc1CN1CCN(C3CCCCCC3)CC1)OCO2	i	i	i	i	-7.6*
O=C(Cn1c(CO)nc2ccccc21)NC1CCCCCC1	i	i	i	-10*	i
COC(=O)c1cccc(Cn2c(Cl)c(/C=N/Nc3ccccc3C)sc2=O)c1	i	i	i	-8.1*	i
CCOC(=O)N1CCN(C(=O)c2cc3c(-c4cccc(OC)c4)nn(C)c3s2)CC1	i	i	i	i	-7.1*
Cc1cccn2c(=O)c(C(=O)NC3CCCCC3C)c(O)nc12 (stereo not given)	i	i	i	i	i

Bioassay records from PubChem.
